The full list was thinned out, with hits kept by preference.
CHOP inh: inhibitors of CHOP induction in ER stress response; CHO-K1 CHOP-promoter luciferase, tunicamycin-induced, 15-18 h; inhibition, % at 10 µM; actives 3.8% (n = 220,000); AID 2732;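 active = compounds that reduced the stress-induced luciferase reporter signal by more than about 70% of percent inhibition, limit read from the data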;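 note: 0% = tunicamycin plus vehicle and 100% = wells without tunicamycin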
Fh CTSL1 inh: blocks F. hepatica cathepsin L1 in PFM18AAP counter-screen; recombinant F. hepatica cathepsin L1, Z-Leu-Arg-MCA fluorescence; actives 0.49% (n = 300,000); inhibition, % at 5.96 µM; AID 1906;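 active = inhibition above the mean of all tested compounds plus 3 SD, set per screening campaign, cut at about 17% in these data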;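 note: 0% = plate median of test compound wells and 100% = 1 µM Z-Phe-Ala-diazomethylketone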
CHOP UPR activ: activators of apoptotic arm of unfolded protein response (CHOP); CHO-CHOP luciferase reporter, UPR activation, luminescence; percent of tunicamycin response over DMSO baseline; activation, % at 10 µM; actives 0.34% (n = 330,000); AID 449763;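 active = at 10 µM dose, activation of 40% or more, normalized to positive control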;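 note: 100% = tunicamycin at 10 µg/mL and 0% = DMSO alone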
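Test system: CHO CHOP reporter cells. Input: 500 CHO-CHOP cells per well. Medium: F12 with 10% FBS. Technique: luciferase luminescence. Measure: percent activation relative to tunicamycin control. Dosing: 10 µM compound, 0.5% DMSO. Timing: 16-18 h cell attachment, then 6 h compound exposure, 37 °C.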
XBP1 UPR activ: activators of adaptive arm of unfolded protein response (XBP1). CHO-XBP1 luciferase reporter, IRE1-XBP1 UPR activation, luminescence; percent of tunicamycin response, DMSO as zero. actives 0.33% (n = 330,000). activation, % at 20 µM;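 active = versus positive control, 20 µM dose yields 30% or more activation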;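 note: 100% = tunicamycin at 10 µg/mL and 0% = DMSO only wells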
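Material: CHO cell line with stable XBP1 luciferase reporter; buffer or medium: F12 medium containing 10% fetal bovine serum; compound: single point, 20 µM final compound, 1% DMSO; incubation: 6 h treatment, 37 °C; measured by: glow luminescence from Steady-Glo reagent; evaluation: activation, % of tunicamycin; control set: tunicamycin high, DMSO low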
UCH37 inh: blocks the human deubiquitinase UCH37; Q9Y5K5; purified proteasome/UCH37, Ub-AMC cleavage fluorescence; inhibition, % (no concentration beside the values); actives 0.33% (n = 330,000); AID 588478;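 active = mean inhibition over replicate wells above about 20%, limit read from the data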;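 note: 0% = compound-free wells with enzyme and 100% = wells lacking proteasome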
Target sequence (Q9Y5K5 whole entry, looked up): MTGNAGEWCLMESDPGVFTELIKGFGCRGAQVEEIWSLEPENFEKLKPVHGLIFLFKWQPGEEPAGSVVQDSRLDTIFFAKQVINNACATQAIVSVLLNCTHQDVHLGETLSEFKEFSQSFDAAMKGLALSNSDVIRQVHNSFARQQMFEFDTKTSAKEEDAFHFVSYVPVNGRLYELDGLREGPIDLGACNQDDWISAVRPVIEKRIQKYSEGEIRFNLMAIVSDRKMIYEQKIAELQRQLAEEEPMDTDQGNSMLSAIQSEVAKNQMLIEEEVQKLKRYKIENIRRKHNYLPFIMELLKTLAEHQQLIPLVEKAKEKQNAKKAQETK
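system = Proteasome-associated human UCH37 deubiquitinase | amount = 0.15 nM proteasome as dispensed | medium = pH 7.4 Tris-HCl (50 mM) with ovalbumin, ATP-MgCl2, DTT | incubation = 30 min preincubation with enzyme, 25 min cleavage at room temperature | detection = AMC fluorescence 355/460 nm | read-out basis = percent inhibition | controls = no-proteasome and no-compound wells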
* marks the source's active call; other numbers are inactive results; i = inactive; nt = no result shown.

SMILES	CHOP inh	Fh CTSL1 inh	CHOP UPR activ	XBP1 UPR activ	UCH37 inh
CNC(=O)/C=C1\NC(C)(C)Cc2c1ccc1ccccc21	36.9	-1.2	1.6	4.5	-1.5
COc1ccc(/C=C/c2nc(N)nc(-c3ccccc3O)n2)cc1	78.4*	7.0	1.6	2.3	2.5
COc1cccc(C(=NO)C2CC2c2ccc(Cl)cc2)c1 (stereo not drawn)	nt	nt	nt	nt	3.9
CC(C)COc1ccc(CSCCNC(=S)Nc2ccccc2)cc1	83.4*	2.2	0.5	-1.0	nt
Cc1nnc(SCC(=O)Nc2ccc(-c3nc4ccccc4s3)cc2)s1	85.9*	-0.1	nt	nt	-44.2
Cc1nnc(SCC2=C(C(=O)O)N3C(=O)C(NC(=O)c4cccc(F)c4F)C3SC2)s1 (stereo not drawn)	-10.2	29.3*	0.1	-2.5	3.9
Cc1ccc(N2CC3=C(C2=O)C(c2ccccc2)NC(=O)N3C)cc1 (stereo not drawn)	10.0	-2.7	-2.2	-0.5	-47.9
Cc1c(N=C2N=C(NC(=O)Nc3ccc(Cl)cc3)c3ccccc32)c(=O)n(-c2ccccc2)n1C	92.4*	-1.2	3.1	25.0	-7.4
CCCCCCC1C(=NO)CCC1C(=O)OC (stereo not drawn)	nt	nt	nt	nt	2.2
CCOc1ccc(NC(=S)Nc2ccc(C)c([N+](=O)[O-])c2)cc1	70.5*	2.3	-0.3	-1.7	5.5
COc1ccc2nc(NC(=O)CSc3nc4ccccc4o3)sc2c1	71.9*	6.8	0.1	0.6	6.7
Nc1nn2cc(-c3ccccc3)nc2c2ccccc12	5.8	-0.5	2.6	1.9	i
COc1cc(C=NNC(=S)Nc2cccc(Cl)c2C)ccc1OCC(=O)N1CC(C)OC(C)C1 (stereo not drawn)	nt	nt	nt	nt	4.7
Cc1cccc(N/C(N)=N/c2nc(CSc3ccc(Cl)cc3)cc(=O)[nH]2)c1	-2.7	3.0	16.8	37.6*	1.8
Cc1cc(C=NO)c(C)n1-c1ccncc1	nt	nt	nt	nt	-1.6
COC(=O)c1cc(Cl)c(NC(=O)/C=C/c2ccc(Cl)cc2Cl)cc1OC	83.7*	-1.3	0.0	-2.4	-148.3
O=C(NN=Cc1cccc(O)c1)c1ccc2c(c1)OCCO2	nt	nt	nt	nt	4.6
Cc1ccc2[nH]c3c(c2c1)CN(C(=O)CN1CCN(C(=O)c2ccco2)CC1)CC3	7.8	0.9	-0.7	3.1	nt
COc1cc2[nH]c(=O)n(CCC(=O)N3CCN(Cc4ccccc4)CC3)c(=O)c2cc1OC	-11.7	-2.2	-0.7	-1.9	-4.7
O=[N+]([O-])c1ccc(COc2ccccc2C=NO)cc1	nt	nt	nt	nt	2.1
COc1ccc(/C=C/c2nc(N)nc(-c3ccccc3O)n2)cc1OC	79.2*	3.1	2.8	8.7	3.5
CCOC(=O)C(CC)C(C)=NNC(=O)c1cccc(C)c1 (stereo not drawn)	nt	nt	nt	nt	-0.2
Cc1cnn(-c2cc(NN=Cc3ccc(F)cc3)ncn2)c1	nt	nt	nt	nt	5.0
Cc1ccc(C)c(OCCCC(=O)O)c1	30.9	17.3*	-2.0	-0.8	5.0
Cc1cc(N/N=C/c2ccccc2O)nc(-c2ccccc2O)n1	74.6*	-4.2	3.7	4.2	nt
SMILES	CHOP inh	Fh CTSL1 inh	CHOP UPR activ	XBP1 UPR activ	UCH37 inh
Cn1ncc(Br)c1C(=O)NN=Cc1cccc(OC2CSC2)c1	nt	nt	nt	nt	-0.1
O=C(/C=C\Nc1ccc2c(c1)OCO2)c1ccccn1	94.9*	5.4	-10.0	-11.1	-9.6
N#Cc1c(NC(=O)CSc2nnnn2C2CCCC2)sc2c1CCCC2	81.7*	-0.1	-1.1	2.5	4.3
COc1ccc(/C=N/NC(=O)Cc2csc(Nc3cccc(C(F)(F)F)c3)n2)c(OC)c1	95.4*	-0.2	-1.5	-8.6	nt
CCc1cc2cc3c(cc2nc1SCC(=O)Nc1cc(C)on1)OCO3	95.1*	2.8	10.5	14.8	0.4
O=C1ON=C(c2ccccc2)/C1=C/c1ccc(-c2ccccc2[N+](=O)[O-])o1	103.5*	1.8	nt	nt	6.6
COC(=O)c1ccc(NC(=O)C(=O)NCC2CCCO2)cc1 (stereo not drawn)	21.6	16.7*	1.8	-1.1	1.4
CC1CN(C)C(C)CC1=NOc1ccccc1[N+](=O)[O-] (stereo not drawn)	nt	nt	nt	nt	7.9
CC(=NNC(=O)c1cccc(S(=O)(=O)Nc2ccccc2Cl)c1)c1ccc(-n2ccnc2)cc1	nt	nt	nt	nt	1.7
